Experimental data reported in ChEMBL document CHEMBL1152787, “Search for MDR modulators: design, syntheses and evaluations of N-substituted acridones for interactions with p-glycoprotein and Mg2+” (Bioorg Med Chem, 2009).

How the values were obtained:
[1] = biological target: T1, ATP-dependent translocase ABCB1 (Homo sapiens, UniProt P08183); assay: Inhibition of P-gp ATPase activity in […] DC-3F/ADX cells assessed as increase in basal activity measured by NADH level at 5 uM by spectrophotometric method; format: cell-based; set-up: scale not given: the % may be the effect or the level left; conditions: Chinese hamster
Method in brief: (§1)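 P-gp basal MgATP hydrolysis in vesicle suspension, monitored continuously by spectrophotometry. ADP formation is coupled through phosphoenolpyruvate→pyruvate→lactate with NADH→NAD+ conversion, read as NADH absorbance at 340 nm in a 96-well plate. Compound stocks of 0.5, 5 and 50 µM give final well concentrations of 0.05, 0.5 and 5 µM. Run in triplicate.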

[2] = biological target: T1, ATP-dependent translocase ABCB1; assay: Inhibition of P-gp ATPase activity in […] DC-3F/ADX cells assessed as increase in basal activity measured by NADH level at 0.5 uM by spectrophotometric method; format: cell-based; set-up: scale not given: the % may be the effect or the level left; conditions: Chinese hamster; method in brief: as §1
[3] = biological target: T1, ATP-dependent translocase ABCB1; assay: Inhibition of P-gp ATPase activity in […] DC-3F/ADX cells assessed as increase in basal activity measured by NADH level at 0.05 uM by spectrophotometric method; format: cell-based; set-up: scale not given: the % may be the effect or the level left; conditions: Chinese hamster; method in brief: as §1
[4] = Lipophilicity, log P of the compound; format: physicochemical; conditions: octanol/water

T1 sequence (P08183 whole entry): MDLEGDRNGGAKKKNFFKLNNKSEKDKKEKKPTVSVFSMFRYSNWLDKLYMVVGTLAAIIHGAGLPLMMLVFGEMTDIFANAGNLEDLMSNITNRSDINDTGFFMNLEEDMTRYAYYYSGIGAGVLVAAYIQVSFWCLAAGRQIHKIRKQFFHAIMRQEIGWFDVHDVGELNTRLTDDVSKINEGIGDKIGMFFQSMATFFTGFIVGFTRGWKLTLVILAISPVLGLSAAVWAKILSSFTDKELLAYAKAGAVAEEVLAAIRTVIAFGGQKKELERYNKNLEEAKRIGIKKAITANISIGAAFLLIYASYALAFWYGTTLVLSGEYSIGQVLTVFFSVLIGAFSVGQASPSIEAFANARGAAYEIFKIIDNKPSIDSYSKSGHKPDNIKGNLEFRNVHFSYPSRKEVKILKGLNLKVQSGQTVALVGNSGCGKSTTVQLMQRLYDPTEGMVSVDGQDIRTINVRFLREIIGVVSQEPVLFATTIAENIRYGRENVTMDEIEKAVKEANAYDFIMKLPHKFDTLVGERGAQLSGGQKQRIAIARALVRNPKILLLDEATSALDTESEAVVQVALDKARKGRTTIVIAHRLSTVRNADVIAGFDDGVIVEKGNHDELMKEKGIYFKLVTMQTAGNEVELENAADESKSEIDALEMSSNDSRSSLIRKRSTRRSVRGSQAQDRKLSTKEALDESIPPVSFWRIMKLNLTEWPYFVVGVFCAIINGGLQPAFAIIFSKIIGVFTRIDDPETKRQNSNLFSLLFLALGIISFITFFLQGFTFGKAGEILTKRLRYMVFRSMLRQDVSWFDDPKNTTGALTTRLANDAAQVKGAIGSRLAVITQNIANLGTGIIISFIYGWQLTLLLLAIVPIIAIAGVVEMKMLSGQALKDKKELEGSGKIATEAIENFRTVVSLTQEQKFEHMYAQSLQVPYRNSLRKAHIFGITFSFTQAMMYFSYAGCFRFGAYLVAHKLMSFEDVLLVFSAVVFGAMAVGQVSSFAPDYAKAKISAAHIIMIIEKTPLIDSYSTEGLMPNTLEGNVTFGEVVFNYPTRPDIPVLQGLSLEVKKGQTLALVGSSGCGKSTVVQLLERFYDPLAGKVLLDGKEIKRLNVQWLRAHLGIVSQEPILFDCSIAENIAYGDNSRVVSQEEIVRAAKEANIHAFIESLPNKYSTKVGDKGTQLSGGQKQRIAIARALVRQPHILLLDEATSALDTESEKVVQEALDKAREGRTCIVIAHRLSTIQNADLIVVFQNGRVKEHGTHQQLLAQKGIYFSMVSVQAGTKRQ

Activity [1] [%]	Activity [2] [%]	Activity [3] [%]	logP [4]	Compound
33	30			COc1ccc(CCN(C)CCCC(C#N)(c2ccc(OC)c(OC)c2)C(C)C)cc1OC (configuration not stated) [VERAPAMIL]
38	34	31	1.73	O=c1c2ccccc2n(CC(O)CN2CCCC2)c2ccccc12 (configuration not stated)
44	40	33	2.14	O=c1c2ccccc2n(CC(O)CN2CCCCC2)c2ccccc12 (configuration not stated)
35	31			CC[C@]1(O)C[C@@H]2CN(CCc3c([nH]c4ccccc34)[C@@](C(=O)OC)(c3cc4c(cc3OC)N(C)[C@H]3[C@@](O)(C(=O)OC)[C@H](OC(C)=O)[C@]5(CC)C=CCN6CC[C@]43[C@@H]65)C2)C1 [VINBLASTINE]
36	32	29	1.98	CCN(CC)CC(O)Cn1c2ccccc2c(=O)c2ccccc21 (configuration not stated)
31	32	25	2.56	O=c1c2ccccc2n(CC(O)CN2CCC(N3CCCCC3)CC2)c2ccccc12 (configuration not stated)

The next lines start with the compound.

Compound	Activity [1] [%]	Activity [2] [%]	Activity [3] [%]	logP [4]
CC(C)N(CC(O)Cn1c2ccccc2c(=O)c2ccccc21)C(C)C (configuration not stated)	28	21	18	2.58
CC(=O)[C@H]1CC[C@H]2[C@@H]3CCC4=CC(=O)CC[C@]4(C)[C@H]3CC[C@]12C [PROGESTERONE]	34	30		
O=c1c2ccccc2n(CC(O)CN2CCOCC2)c2ccccc12 (configuration not stated)	30	27	24	1.08
CCCNCC(O)COc1ccccc1C(=O)CCc1ccccc1 (configuration not stated) [PROPAFENONE]	40	31		
